# Experimental data: article PMC3139720 (Proteins, 2011)
# Where a chain is given by its changes, count along the chain named. Names and notes keep the numbering of the source. Values joined by “and” are separate entries in the source; they are usually repeats but may differ in a detail not shown here. Identical values can stand only once. Like-named read-outs stand apart in the source and are kept apart here. Marks after values point to notes of the source that are not given here.
# B1: RBP.L61C: E. coli ribose-binding protein variant engineered to contain a single, buried cysteine (L61C), C-terminal … tag (protein, UniProt P02925 26-296, looked up, variant L61C)
# Ribose import binding protein …: KDTIALVVSTLNNPFFVSLKDGAQKEADKLGYNLVVLDSQNNPAKELANVQDLTVRGTKICLINPTDSDAVGNAVKMANQANIPVITLDRQATKGEVVSHIASDNVLGGKIAGDYIAKKAGEGAKVIELQGIAGTSAARERGEGFQQAVAAHKFNVLASQPADFDRIKGLNVMQNLLTAHPDVQAVFAQNDEMALGALRALQTAGKSDVMVVGFDGTPDGEKAVNDGKLAATIAQLPDQIGAKGVETADKVLKGEKVQAKYPVDLKLVVKQ
# modifications: C-terminal … tag
# B2: RBP.A188C: E. coli ribose-binding protein variant engineered to contain a single, buried cysteine (A188C), C-terminal … tag (protein, UniProt P02925 26-296, looked up, variant A188C)
# Ribose import binding protein …: B1 Ribose import binding protein … with C61L, A188C
# modifications: C-terminal … tag
# What was measured:
# [1] = reaction of ABD with L-GSH; for Ea/R: Arrhenius fit
# [2] = Practical properties of thiol-reactive probes; format: physicochemical; conditions: data not shown
# physchem = conditions: apparent pKa of L-GSH
# [3] = Thermal unfolding monitored by circular dichroism at 222 nm; format: physicochemical; conditions: pH 7, CD signal at 222 nm, fit of Eq. 1
# Method in brief: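 His-tagged variants, Ni-affinity purified and buffer-exchanged. Protein at 3 μM in 25 mM potassium phosphate, 100 mM KCl, pH 7. CD signal at 222 nm recorded as a function of temperature. Apparent Tm obtained by fitting Eq. 1.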
# [4] = fQCR: ABD labeling of a single buried cysteine over a temperature gradient; format: physicochemical
# Method in brief: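 Purified single-buried-cysteine variant at 5-10 μM in 25 mM potassium phosphate, 100 mM KCl, pH 7, with TCEP. Final ABD at least 10-fold over protein. Parallel reactions run across a gradient thermocycler and quenched after fixed Δt by rapid cooling or acid. Fluorescence relative to RFUmax (400-2000 μM ABD) gives fractional labeling. Probe-concentration slices test EX2. ΔCp fixed at 3.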
# [5] = fQCR ligand binding: RBP.A188C in absence and presence of D-ribose; conditions: for Δ^apoGU: absence of ligand; for Tm / ΔHm: free energy profile; for Kd: ligand ribose, from ΔΔGU (Eq. 17)
# Method in brief: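 RBP.A188C at 5 μM with 400 μM ABD and 50 μM TCEP (final) in 25 mM potassium phosphate, 100 mM KCl, pH 7, without or with 20 μM ligand. Samples incubated 10 min across a gradient thermocycler, then fluorescence read at 30°C (ex 405, em 465 nm). Fractional labeling converted to free-energy profiles. KD derived versus temperature and free ligand concentration via Eq. 17.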
# [6] = absence of ribose (Fig. 6B inset)
# [7] = presence of 20 μM ribose (Fig. 6B inset)
# [8] = Δt 300 s, [ABD] 500 μM, PHERAstar FS microplate reader (Fig. 7)
molecule,measurement,setting,value
"NS(=O)(=O)c1ccc(F)c2nonc12 [ABD, 4-(aminosulfonyl)-7-fluoro-2,1,3-benzoxadiazole]","lnA, average value and standard error",[1]; over pH 6-8.5,27.3 ± 0.3
same,Ea/R,[1]; pH 6 (by order of symbols),-9300 ± 200 K
same,Ea/R,[1]; pH 7 (by order of symbols),-8300 ± 200 K
same,Ea/R,[1]; pH 8 (by order of symbols),-7800 ± 200 K
same,Ea/R,[1]; pH 8.5 (by order of symbols),-7400 ± 200 K
"CCN(CC)c1ccc2c(C)c(-c3ccc(N4C(=O)C=CC4=O)cc3)c(=O)oc2c1 [CPM, N-[4-(7-diethylamino-4-methyl-3-coumarinyl)phenyl]maleimide]",solubility,[2],limited
same,spontaneous hydrolysis,[2],high rate of spontaneous hydrolysis that is strongly temperature dependent
"N[C@@H](CCC(=O)N[C@@H](CS)C(=O)NCC(=O)O)C(=O)O [L-GSH, reduced glutathione]",pKa,physchem,8.03 ± 0.01
B1,apparent Tm,[3],53 ± 1 °C
same,Tm,"[4]; summary line, quantified graphically",53 ± 1 ^c °C
same,~kclose at Tm,"[4]; Δt 300 s, [ABD] 100 μM",< 2 × 10^-2 ^e s^-1
same,~kclose at Tm,"[4]; Δt 300 s, [ABD] 200 μM",< 2 × 10^-2 ^e s^-1
same,~kclose at Tm,"[4]; Δt 300 s, [ABD] 400 μM",< 2 × 10^-2 ^e s^-1
same,Tm,"[4]; Δt 300 s, [ABD] 400 μM, quantified graphically (non-EX2)",53 ± 1 ^c °C
same,~kclose at Tm,"[4]; Δt 300 s, [ABD] 600 μM",< 2 × 10^-2 ^e s^-1
same,Tm,"[4]; Δt 300 s, [ABD] 600 μM, quantified graphically (non-EX2)",53 ± 1 ^c °C
same,~kclose at Tm,"[4]; Δt 300 s, [ABD] 800 μM",< 2 × 10^-2 ^e s^-1
same,Tm,"[4]; Δt 300 s, [ABD] 800 μM, quantified graphically (non-EX2)",53 ± 1 ^c °C
same,~kclose at Tm,"[4]; Δt 300 s, [ABD] 1200 μM",< 2 × 10^-2 ^e s^-1
same,Tm,"[4]; Δt 300 s, [ABD] 1200 μM, quantified graphically (non-EX2)",53 ± 1 ^c °C
B2,Δ^apoGU,[5]; 46 °C,3.7 kcal/mol
same,Δ^apoGU,[5]; 48 °C,3.0 kcal/mol
same,Δ^apoGU,[5]; 50 °C,2.3 kcal/mol
same,Δ^apoGU,[5]; 52 °C,1.6 kcal/mol
same,Δ^apoGU,[5]; 54 °C,0.9 kcal/mol
same,Δ^apoGU,[5]; 56 °C,0.1 kcal/mol
same,Tm,[5]; [6],57 ± 1 °C
same,ΔHm,[5]; [6],138 ± 1 kcal/mol
same,Tm,[5]; [7],59 ± 1 °C
same,ΔHm,[5]; [7],160 ± 8 kcal/mol
same,Kd,[5]; 46 °C,1200 nM
same,Kd,[5]; 48 °C,1400 nM
same,Kd,[5]; 50 °C,1700 nM
same,Kd,[5]; 52 °C,2000 nM
same,Kd,[5]; 54 °C,2300 nM
same,Kd,[5]; 56 °C,2700 nM
same,apparent Tm,[3],56 ± 1 °C
same,Ea/R,[4]; average value,-8140 ^a K
same,Tm,"[4]; Δt 300 s, [ABD] 200 μM",56 ± 1 °C
same,Ea/R,"[4]; Δt 300 s, [ABD] 200 μM, pH 7",-8163 ± 6 K
same,Ea/R,"[4]; Δt 300 s, [ABD] 400 μM, pH 7",-8110 ± 14 K
same,Tm,[4]; [8],56 ± 1 ^f °C
same,ΔHm,[4]; [8],123 ± 16 ^f kcal/mol and 112 ± 5 ^f kcal/mol
same,ΔHm,"[4]; Δt 300 s, [ABD] 800 μM, ΔCp fixed at 3",121 ± 4 kcal/mol
same,~kclose at Tm,"[4]; Δt 300 s, [ABD] 1600 μM",~0.04 s⁻¹
same,ΔHm,"[4]; Δt 300 s, [ABD] 1600 μM, ΔCp fixed at 3",117 ± 8 kcal/mol
same,Tm,"[4]; Δt 600 s, [ABD] 200 μM",56 ± 1 °C
same,Tm,"[4]; Δt 600 s, [ABD] 400 μM",56 ± 1 °C
same,ΔHm,"[4]; Δt 600 s, [ABD] 800 μM, ΔCp fixed at 3",128 ± 3 kcal/mol
same,Tm,"[4]; Δt 600 s, [ABD] 1200 μM",58 ± 1 °C
same,~kclose at Tm,"[4]; Δt 600 s, [ABD] 1200 μM",~0.04 s⁻¹
same,ΔHm,"[4]; Δt 600 s, [ABD] 1200 μM, ΔCp fixed at 3",125 ± 5 kcal/mol
same,Tm,"[4]; Δt 600 s, [ABD] 1600 μM",58 ± 1 °C
same,~kclose at Tm,"[4]; Δt 600 s, [ABD] 1600 μM",~0.04 s⁻¹
same,ΔHm,"[4]; Δt 600 s, [ABD] 1600 μM, ΔCp fixed at 3",121 ± 4 kcal/mol
